Laboratory results from ChEMBL document CHEMBL3421610, “Antimalarial activity of 4-amidinoquinoline and 10-amidinobenzonaphthyridine derivatives” (J Med Chem, 2015).
Converted amounts (≈) assume the structure as drawn. The source made the active and inactive calls. The calls are words filed in the database; no cut-off is given here.

Assays:
[1] = Half life in human liver microsomes at 1 uM by LC/MS analysis; type: ADME
How it was run: (§1)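 Compound at 1 µM final, diluted from […], with 0.5 mg/mL pooled human or mouse liver microsomes, NADP, MgCl2 and 0.1 M PBS pH 7.4. Reaction started with 1 U/mL G6PD and shaken at 37 °C. Aliquots quenched in cold acetonitrile at 0, 10, 20, 30 and 60 min and quantified by LC/MS. Half-life from log plot of total ion chromatogram area remaining.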

[2] = Half life in mouse liver microsomes at 1 uM by LC/MS analysis; type: ADME; how it was run: as §1
[3] = tested on: Plasmodium falciparum; experiment: Antimalarial activity against chloroquine-sensitive Plasmodium falciparum D6 assessed as growth inhibition after 18 hrs by [3H]-hypoxanthine uptake assay; type: functional, organism-based
How it was run: (§2)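 P. falciparum clones D6, W2 and TM91C235; modified semiautomated microdilution. Compounds in DMSO, diluted in RPMI 1640 with 10% human plasma, tested over (1.56-100) x 10^-9 M; final DMSO 0.25-0.5%. Inoculum 0.5% parasitemia, 1% hematocrit. 24 h incubation, then [3H]-hypoxanthine added, further 18 h. Harvested and read by scintillation counting; IC50 by nonlinear regression.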

[4] = tested on: Plasmodium falciparum; experiment: Antimalarial activity against chloroquine-resistant Plasmodium falciparum W2 assessed as growth inhibition after 18 hrs by [3H]-hypoxanthine uptake assay; type: functional, organism-based; how it was run: as §2
[5] = tested on: Plasmodium falciparum; experiment: Antimalarial activity against chloroquine-resistant Plasmodium falciparum C235 assessed as growth inhibition after 18 hrs by [3H]-hypoxanthine uptake assay; type: functional, organism-based; how it was run: as §2
[6] = tested on: HepG2; experiment: Cytotoxicity against human HepG2 cells after 48 hrs by MTT assay; type: cell-based; details: HepG2, 48 h
How it was run: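 HepG2 cells in supplemented MEM, plated at 9570 cells/well in 384-well format and incubated overnight at 37 °C, 5% CO2. Twelve duplicate 1.6-fold dilutions, 57–10,000 ng/ml, incubated 48 h. MTT added for 1 h at room temperature in the dark, formazan dissolved in acidified isopropanol, absorbance read. IC50 by sigmoidal variable-slope nonlinear regression; tryptanthrin control.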

[7] = target: hERG (KCNH2) (Homo sapiens, UniProt Q12809); experiment: Inhibition of human ERG expressed in CHL cells assessed as tail current at 10 uM after 7 mins by patch clamp assay relative to control; type: cell-based; details: CHL cells expressing human ERG
Chain of hERG (KCNH2) (Q12809 whole entry): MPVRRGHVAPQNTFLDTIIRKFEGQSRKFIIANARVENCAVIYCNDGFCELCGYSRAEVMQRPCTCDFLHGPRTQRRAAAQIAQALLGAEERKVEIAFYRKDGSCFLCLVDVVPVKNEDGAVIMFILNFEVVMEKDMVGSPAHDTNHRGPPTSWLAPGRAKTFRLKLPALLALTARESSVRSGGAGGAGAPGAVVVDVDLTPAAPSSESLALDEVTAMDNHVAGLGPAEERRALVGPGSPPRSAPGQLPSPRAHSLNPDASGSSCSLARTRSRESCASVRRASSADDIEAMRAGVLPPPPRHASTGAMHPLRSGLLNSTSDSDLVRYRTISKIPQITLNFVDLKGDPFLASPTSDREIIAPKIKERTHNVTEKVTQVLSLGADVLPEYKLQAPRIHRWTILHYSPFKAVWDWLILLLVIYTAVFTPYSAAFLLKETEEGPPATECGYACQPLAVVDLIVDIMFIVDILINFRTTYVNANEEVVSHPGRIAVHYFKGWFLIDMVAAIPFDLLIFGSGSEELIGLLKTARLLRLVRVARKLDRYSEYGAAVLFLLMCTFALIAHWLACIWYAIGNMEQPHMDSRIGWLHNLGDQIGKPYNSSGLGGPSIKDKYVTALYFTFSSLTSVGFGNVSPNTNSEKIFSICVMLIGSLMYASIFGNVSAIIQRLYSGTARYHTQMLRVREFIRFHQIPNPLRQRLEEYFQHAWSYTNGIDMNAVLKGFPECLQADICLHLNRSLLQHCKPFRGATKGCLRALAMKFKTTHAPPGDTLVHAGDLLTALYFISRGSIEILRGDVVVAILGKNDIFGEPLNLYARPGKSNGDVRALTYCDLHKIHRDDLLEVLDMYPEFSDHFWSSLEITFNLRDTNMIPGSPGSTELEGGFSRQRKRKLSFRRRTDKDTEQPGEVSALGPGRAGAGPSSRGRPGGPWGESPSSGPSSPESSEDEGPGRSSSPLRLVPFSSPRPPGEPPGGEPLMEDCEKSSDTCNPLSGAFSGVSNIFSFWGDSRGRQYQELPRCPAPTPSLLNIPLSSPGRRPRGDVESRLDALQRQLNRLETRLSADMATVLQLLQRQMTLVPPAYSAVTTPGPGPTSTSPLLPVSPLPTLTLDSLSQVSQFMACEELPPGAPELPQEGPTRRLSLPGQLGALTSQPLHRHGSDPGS

[8] = tested on: Plasmodium berghei; experiment: Antimalarial activity against erythrocytic stage of chloroquine resistant Plasmodium berghei ANKA infected in mouse assessed as cure rate at 120 mg/kg, po qd administered on day 3, 4 and 5 post infection measured 3 times per week for 30 days, starting from day 3 by Thompson test; type: functional, organism-based; set-up: dose 120 mg/kg
How it was run: (§3)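 Male mice of 16-20 g inoculated intraperitoneally with 5 x 10^6 erythrocytes infected with CQ-resistant P. berghei ANKA. Drug given orally as a suspension once daily on days 3, 4 and 5 post-infection, five mice per dose. Blood films from day 3, three times weekly for 30 days. Cure means parasite-negative on day 30 or surviving 30 days. Mice losing >20% body weight sacrificed.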

[9] = tested on: Mus musculus; experiment: Toxicity in mouse infected with erythrocytic stage of chloroquine resistant Plasmodium berghei ANKA up to 160 mg/kg, po qd administered on day 3, 4 and 5 post infection measured over 30 days; type: organism-based, Erythrocyte; set-up: dose 160 mg/kg, route oral; details: in vivo, 720 h
How it was run: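 Male mice of 16-20 g infected intraperitoneally with CQ-resistant P. berghei ANKA (5 x 10^6 infected erythrocytes). Oral dosing once daily on days 3-5, five mice per group. Animals followed for 30 days by blood films; mice losing >20% body weight sacrificed.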

[10] = tested on: Plasmodium berghei; experiment: Antimalarial activity against erythrocytic stage of chloroquine resistant Plasmodium berghei ANKA infected in mouse assessed as cure rate at 60 mg/kg, po qd administered on day 3, 4 and 5 post infection measured 3 times per week for 30 days, starting from day 3 by Thompson test; type: functional, organism-based; set-up: dose 60 mg/kg; how it was run: as §3
[11] = tested on: Plasmodium berghei; experiment: Antimalarial activity against erythrocytic stage of chloroquine resistant Plasmodium berghei ANKA infected in mouse assessed as cure rate at 15 mg/kg, po qd administered on day 3, 4 and 5 post infection measured 3 times per week for 30 days, starting from day 3 by Thompson test; type: functional, organism-based; set-up: dose 15 mg/kg; how it was run: as §3
[12] = Elimination half life in ICR mouse at 80 mg/kg, po; type: ADME, organism-based; set-up: dose 80 mg/kg, route oral; details: in vivo, read-out: beta t1/2 (converted)
How it was run: (§4)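 Male 7-week-old ICR mice, 23–28 g, given a single intragastric dose of 80 mg/kg in DD water (100 µL/20 g). Three mice per time point; whole blood taken by cardiac puncture into lithium heparin tubes and spun to plasma. Parameters come from plasma concentration–time curves of parent drug. t1/2 = ln2/kel from the log plot. AUC by linear trapezoidal rule, extrapolated to infinity; MRT = AUMC/AUC.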

[13] = Tmax in ICR mouse at 80 mg/kg, po; type: ADME, organism-based; set-up: dose 80 mg/kg, route oral; details: in vivo; how it was run: as §4
[14] = Cmax in ICR mouse at 80 mg/kg, po; type: ADME, organism-based; set-up: dose 80 mg/kg, route oral; details: in vivo; how it was run: as §4
[15] = AUClast in ICR mouse at 80 mg/kg, po; type: ADME, organism-based; set-up: time 0 - last, dose 80 mg/kg, route oral; details: plasma
[16] = AUCinfinity in ICR mouse at 80 mg/kg, po; type: ADME, organism-based; set-up: time infinity, dose 80 mg/kg, route oral; details: plasma; how it was run: as §4
[17] = Apparent volume of distribution during terminal phase in ICR mouse at 80 mg/kg, po; type: ADME, organism-based; set-up: dose 80 mg/kg, route oral; details: in vivo, read-out: Vz/F
[18] = Apparent oral clearance in ICR mouse at 80 mg/kg; type: ADME, organism-based; set-up: dose 80 mg/kg, route oral; details: in vivo
[19] = Mean residence time in ICR mouse at 80 mg/kg, po; type: ADME, organism-based; set-up: dose 80 mg/kg, route oral; details: in vivo; how it was run: as §4
[20] = tested on: Salmonella typhi; experiment: Mutagenicity in Salmonella typhi by Ames test; type: toxicity, organism-based; details: salmonella enterica subsp. enterica […]
[21] = tested on: Plasmodium berghei; experiment: Antimalarial activity against erythrocytic stage of chloroquine resistant Plasmodium berghei ANKA infected in mouse assessed as cure rate at 160 mg/kg, po qd administered on day 3, 4 and 5 post infection measured 3 times per week for 30 days, starting from day 3 by Thompson test; type: functional, organism-based; set-up: dose 160 mg/kg; how it was run: as §3
[22] = tested on: Plasmodium berghei; experiment: Antimalarial activity against erythrocytic stage of chloroquine resistant Plasmodium berghei ANKA infected in mouse assessed as reduction of parasitemia at 160 mg/kg, po qd administered on day 3, 4 and 5 post infection measured 2 days post last dose relative to control; type: functional; set-up: scale not given: the % may be the effect or the level left
How it was run: (§5)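 Male mice of 16-20 g inoculated intraperitoneally with 5 x 10^6 erythrocytes infected with CQ-resistant P. berghei ANKA. Drug given orally as a suspension once daily on days 3, 4 and 5 post-infection, five mice per dose. Parasitemia followed by blood films from day 3, three times weekly for 30 days; infected untreated mice served as negative controls.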

[23] = tested on: Plasmodium falciparum; experiment: Potency index, ratio of chloroquine IC50 to compound IC50 for chloroquine-resistant Plasmodium falciparum W2; type: functional
[24] = tested on: Plasmodium berghei; experiment: Antimalarial activity against erythrocytic stage of chloroquine resistant Plasmodium berghei ANKA infected in mouse assessed as parasite clearance at 160 mg/kg, po qd administered on day 3, 4 and 5 post infection measured on day 2 to 7 post last dose; type: functional, organism-based; set-up: dose 160 mg/kg; how it was run: as §5

| Structure (SMILES) | half-life at 1 µM [1] [min] | half-life at 1 µM [2] [min] | IC50 [3] [nM] | IC50 [4] [nM] | IC50 [5] [nM] | IC50 [6] [µg/mL] | inhibition at 7 min, 10 µM [7] [%] | Activity [8] | Activity [9] | Activity [20] | further results |
| --- | --- | --- | --- | --- | --- | --- | --- | --- | --- | --- | --- |
| CCN(CC)CCC/N=C(\C)Nc1c2ccc(Cl)cc2nc2ccc(OC)nc12 | 33 | 29 | 17.6 | 41 | 26.6 | 2.06 (≈ 4.97 µM) | 100 | Active | Non-toxic | – | – |
| CCN(CC)CC(C)(C)C/N=C(/Nc1c2ccc(Cl)cc2nc2ccc(OC)nc12)c1ccccc1 | > 60 | > 60 | 21.8 | 61 | 29.7 | > 24.2 | 10 | – | Non-toxic | – | Activity [10]: Active; Activity [11]: Active |
| COc1ccc2nc3cc(Cl)ccc3c(N/C(=N/CCCN3CCCCC3)c3ccccc3)c2n1 | 9 | 12 | 5.1 | 3.3 | 4.3 | 2.56 (≈ 5.25 µM) | 80 | Active | Non-toxic | – | – |
| CCN(CC)CCC/N=C(\C)N(CCCN(CC)CC)c1c2ccc(Cl)cc2nc2ccc(OC)nc12 | > 60 | > 60 | 1.3 | 9.5 | 5.1 | 3.04 (≈ 5.78 µM) | 13.8 | Active | Non-toxic | Non-toxic | Activity [10]: Active; half-life [12]: 47.5 h; Tmax [13]: 120 min; Cmax [14]: 222 ng/mL; AUC(0-t) [15]: 4930 ng·h/mL; AUC(0-inf) [16]: 8950 ng·h/mL; Vd/F [17]: 610 L/kg; CL/F [18]: 150 mL/min/kg; MRT [19]: 1330 min |
| CN(C)CCCN/C(=N\c1ccnc2cc(Cl)ccc12)c1ccc(Cl)cc1 | 48 | 35 | 2 | 2.9 | 1.1 | 1.93 (≈ 4.8 µM) | 115 | – | – | Non-toxic | – |
| C/C(=N/c1ccnc2cc(Cl)ccc12)NCCCN1CCCCC1 | > 60 | 25 | 25 | 36 | 14 | 23.3 (≈ 67.5 µM) | 27.7 | – | Non-toxic | – | Activity [21]: inactive; Activity [22]: 95.4% |
| CN(C)CCCN/C(=N\c1ccnc2cc(Cl)ccc12)c1ccccc1 | > 60 | 52 | 2.1 | 9.2 | 3.4 | 5.13 (≈ 14 µM) | 90.6 | – | – | Non-toxic | Ratio IC50 [23]: 50 |
| CC(C)/C(=N/c1ccnc2cc(Cl)ccc12)NCCCCN1CCCCC1 | 29 | 31 | 7.5 | 18.6 | 12 | 5.71 (≈ 14.8 µM) | 33 | Active | Non-toxic | – | – |
| C/C(=N/c1ccnc2cc(Cl)ccc12)NC1CCN(Cc2ccccc2)CC1 | > 60 | > 60 | 56 | 199 | 87 | 8.07 (≈ 20.5 µM) | – | – | Non-toxic | – | Activity [21]: inactive; Activity [24]: Active |
